Laboratory results reported in ChEMBL document CHEMBL1139728, “Design, synthesis, and characterization of new embelin derivatives as potent inhibitors of X-linked inhibitor of apoptosis protein” (Bioorg Med Chem Lett, 2006).

Key:
MDA-MB-231 = assay: Growth inhibition in human MDA-MB-231 cell line; type: functional, cell-based
Method in brief: (§1)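 Human cancer cells (MDA-MB-231 (2LMP) breast line; PC-3 prostate line) exposed to compound for 4 days across a concentration series spanning 0.01–100 μM. Growth read by WST assay; IC50 taken from the dose-response curve.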

PC-3 = assay: Growth inhibition in human PC3 cell line; type: functional, cell-based; method in brief: as §1
[1] = biological target: E3 ubiquitin-protein ligase XIAP (Homo sapiens, UniProt P98170); assay: Binding affinity to recombinant XIAP BIR3 by FP assay
Method in brief: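 Competitive fluorescence-polarization assay on the XIAP BIR3 domain; binding expressed as Ki.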

E3 ubiquitin-protein ligase XIAP, sequence (P98170 whole entry, the tested form may be a part): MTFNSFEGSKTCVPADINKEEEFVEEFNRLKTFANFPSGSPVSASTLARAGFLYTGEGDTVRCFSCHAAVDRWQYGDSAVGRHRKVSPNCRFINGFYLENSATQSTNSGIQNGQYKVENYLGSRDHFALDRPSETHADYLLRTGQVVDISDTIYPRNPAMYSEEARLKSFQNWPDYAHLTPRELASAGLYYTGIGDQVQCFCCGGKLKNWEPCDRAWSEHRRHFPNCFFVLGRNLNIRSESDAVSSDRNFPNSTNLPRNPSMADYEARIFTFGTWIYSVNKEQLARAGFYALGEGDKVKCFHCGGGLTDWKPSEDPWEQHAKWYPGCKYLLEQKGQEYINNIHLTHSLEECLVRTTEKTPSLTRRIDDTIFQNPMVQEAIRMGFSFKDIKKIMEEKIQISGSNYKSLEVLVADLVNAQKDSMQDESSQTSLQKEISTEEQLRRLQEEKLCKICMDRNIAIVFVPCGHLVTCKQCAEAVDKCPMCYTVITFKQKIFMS

| Compound | IC50 (MDA-MB-231) [nM] | IC50 (PC-3) [nM] | Ki [1] [nM] |
| --- | --- | --- | --- |
| Cc1cccc(CCc2cccc(CCC3=C(O)C(=O)C=C(O)C3=O)c2)c1 | 5000 | 5500 |  |
| O=C1C=C(O)C(=O)C(CCCCc2ccccc2)=C1O |  |  | 1300 |
| O=C1C=C(O)C(=O)C(CCc2ccccc2)=C1O |  |  | 710 |
| CCC1=C(O)C(=O)C=C(O)C1=O |  |  | 10400 |
| CCCCc1cccc(CCC2=C(O)C(=O)C=C(O)C2=O)c1 |  |  | 480 |
| CCCCCCCCCCCC1=C(O)C(=O)C=C(O)C1=O [EMBELIN] |  |  | 400 |
